FXN GAA850 act: increases GAA850 frataxin promoter reporter activity. activation, % at 6 µM. HEK293 lucGAA850 FXN promoter luciferase reporter, 24 h; percent of 10 µM SAHA response. hit rate 0.56% among 360,000. AID 540364;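 active means activation above the average of all compounds screened plus 3 SD, cutoff fixed separately per campaign, cut at about 7.5% in these data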;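 further: 0% = DMSO wells and 100% = 10 µM SAHA wells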
CHOP inh: blocks CHOP induction under ER stress; CHO-K1 CHOP-promoter luciferase, tunicamycin-induced, 15-18 h; inhibition, % at 10 µM; hit rate 3.8% among 220,000;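 active means compounds that reduced the stress-induced luciferase reporter signal by more than about 70% of percent inhibition, limit read from the data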;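 further: 0% = tunicamycin plus vehicle and 100% = wells without tunicamycin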
XBP1 UPR activ: activators of adaptive arm of unfolded protein response (XBP1). CHO-XBP1 luciferase reporter, IRE1-XBP1 UPR activation, luminescence; percent of tunicamycin response, DMSO as zero. activation, % at 20 µM. hit rate 0.33% among 330,000. AID 463104;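 active means versus positive control, 20 µM dose yields 30% or more activation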;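 further: 100% = tunicamycin at 10 µg/mL and 0% = DMSO only wells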
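Material: IRE1-XBP1 luciferase reporter CHO line / Quantity: one thousand reporter cells per well / Buffer or medium: F12 with 10% serum / Compound: 20 µM single concentration, DMSO 1% / Times: 6 h treatment, 37 °C / Detection: Steady-Glo luciferase glow luminescence, 10 min after reagent addition / Benchmarks: tunicamycin high, DMSO low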
UPR CHOP act: activators of apoptotic arm of unfolded protein response (CHOP). CHO-CHOP luciferase reporter, UPR activation, luminescence; percent of tunicamycin response over DMSO baseline. activation, % at 10 µM. hit rate 0.34% among 330,000. AID 449763;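 active means at 10 µM dose, activation of 40% or more, normalized to positive control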;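 further: 100% = tunicamycin at 10 µg/mL and 0% = DMSO alone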
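Assay system: CHO-CHOP cells, stable luciferase reporter of PERK-eIF2a-CHOP signalling / Buffer or medium: F12 plus 10% serum / Compound dosing: one dose, 10 µM in 0.5% DMSO / Times: 6 h compound treatment, 37 °C / Technique: luciferase luminescence / Read-out: % reporter activation, DMSO baseline versus tunicamycin full activation / Benchmarks: tunicamycin and DMSO controls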
GAA30 counter: counter-screen for GAA850 frataxin promoter activators: GAA30 promoter activation | shares compounds with FXN GAA850 act | HEK293 lucGAA30 FXN promoter luciferase, 24 h; DMSO = 0%, 5 µM ipriflavone = 100% | activation, % at 6 µM | hit rate 66% among 1,900;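 active means mean activation above the mean of solvent-only control wells plus 3 SD, cut at about 22% in these data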;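 further: counterscreen of GAA850 promoter hits where activity marks nonselective or luminescence artifacts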
GAA850 confirm: confirmation of GAA850 frataxin (FXN) promoter activators; HEK293 lucGAA850 FXN promoter luciferase reporter, 24 h; 100% = activation by SAHA; shares compounds with FXN GAA850 act; hit rate 86% among 1,900; activation, % at 6 µM;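 active means mean activation above a set limit taken from the primary screen, cut at about 8% in these data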;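 further: 0% = DMSO wells and 100% = 10 µM SAHA wells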
Numbers without * were called inactive; . = no result given. Only a selection was taken, and hits are over-represented in it overall.

SMILES	FXN GAA850 act	CHOP inh	XBP1 UPR activ	UPR CHOP act	GAA30 counter	GAA850 confirm
CC1CC(C)CN(C(=O)c2cc3cc(Br)cc(Br)c3o2)C1 (configuration not stated)	10.1*	38.6	3.6	4.9	61.9*	26.5*
CCOC(=O)C1(C)CCCN(C(=O)c2cccc(C(F)(F)F)c2)C1 (configuration not stated)	-1.5	.	.	.	.	.
Cc1c(C(=O)N2CCc3ccccc32)oc2c1C(=O)CC(C)(C)C2	11.1*	21.1	.	.	113.4*	40.1*
Cc1cc(=O)n2nc(N3CCCC(C(=O)Nc4cccc(C)c4C)C3)sc2n1 (configuration not stated)	-0.3	.	.	.	.	.
O=C(CCl)Nc1ccc(N2CCCCCC2)cc1	7.7*	-43.6	9.4	14.0	10.1	29.4*
O=P(CCc1ccccc1)(c1ccccc1)c1ccccc1	2.1	.	.	.	.	.
COc1cccc(NC(=O)c2ccc(NC(=O)C(C)(C)C)cc2)c1	6.4	-37.3	2.4	4.9	.	.
Cc1nc(C(F)(F)F)ccc1C(=O)N1CCC(C)(C(=O)O)C1 (configuration not stated)	-0.6	.	.	.	.	.
N#C/C(=C\c1cccc(Oc2ccc(C(F)(F)F)cc2[N+](=O)[O-])c1)c1nc2ccccc2[nH]1	8.0*	27.7	-2.2	-1.4	22.7*	7.9*
N#Cc1nc(COc2ccccc2F)oc1N1CCCCCC1	9.6*	47.4	2.1	3.0	47.1*	23.7*
O=C(OCc1ccccc1)N1CCC2CC1c1ccc(N3CCNCC3)cc12 (configuration not stated)	1.6	.	.	.	.	.
CCOc1ccc(-c2cc(C(=O)Nc3cccc(C(F)(F)F)c3)[nH]n2)c(C)c1	1.5	.	.	.	.	.
Cc1ccc(-c2nn3c(C)nnc3s2)cc1NC(=O)c1ccco1	14.2*	34.2	-1.4	-0.8	25.8*	5.5
COc1cc(CN2C[C@@H](CO)O[C@@H](n3cnc4c(N5CCCC5)ncnc43)C2)cc(OC)c1OC	1.4	.	.	.	.	.
O=[N+]([O-])c1ccc(Sc2cccc3cccnc23)cc1	9.3*	19.9	6.8	2.1	83.3*	29.5*
Cc1ccccc1NC(=O)CNC(=O)N1CC(=O)Nc2ccccc21	2.5	.	.	.	.	.
Cn1cc([N+](=O)[O-])c(C(=O)Nc2ccc(-c3nc4ccccc4o3)cc2)n1	8.8*	-18.8	1.7	9.1	93.2*	30.7*
CCOC(=O)c1ccc(N2C(=O)C(CC(N)=O)N(NC(=O)c3cccc(F)c3)C2=S)cc1 (configuration not stated)	1.7	.	-2.3	-0.1	.	.
CC(=O)c1nn(-c2ccccc2)cc1C(=O)c1cccc(Br)c1	5.2	13.4	-4.1	0.0	.	.
CCCCN1CCCCC1(C)C(=O)NCc1cccs1 (configuration not stated)	0.8	.	.	.	.	.
O=C1c2ccccc2C(=O)C12OC(c1ccccc1)C1(C(=O)c3ccccc3C1=O)C2c1ccc([N+](=O)[O-])cc1 (configuration not stated)	0.1	1.6	3.6	2.6	.	.
CCN(CC)C(=O)C1=C(C)N(CCCN2CCCC2=O)C(=O)C(CC(=O)NC2CCCC2)C1 (configuration not stated)	1.6	.	.	.	.	.
Cc1ccc(O)c(NC(=O)c2cc(-c3cccs3)on2)c1	9.9*	.	4.1	9.5	86.9*	47.1*
Cc1nc(N2CCN(c3ccccc3)CC2)[nH]c(=O)c1CCC(C)C	1.5	15.4	0.7	3.3	.	.
O=C(CCCN1C(=O)c2ccccc2C1=O)Nc1c(C(=O)C2CC2)oc2ccccc12	17.3*	10.3	3.5	-0.8	27.8*	8.6*
SMILES	FXN GAA850 act	CHOP inh	XBP1 UPR activ	UPR CHOP act	GAA30 counter	GAA850 confirm
CC(=O)Nc1ccc2c(c1)Cc1c-2cc(Br)c(N)c1Br	7.6*	.	.	.	62.9*	28.5*
CCCCCn1c(CN2CCN(c3cccc(Cl)c3)CC2)nc2c1c(=O)[nH]c(=O)n2C	8.5*	64.6	4.5	2.1	-19.5	2.2
CC1C(=O)N(Cc2cn(CCC3OCCCO3)nn2)CCS(=O)(=O)N1Cc1ccc(-c2ccc(Cl)cc2)cc1 (configuration not stated)	-1.4	.	.	.	.	.
CCOC(=O)c1c(NC(=O)c2cccnc2Cl)sc(C(=O)N(C)C)c1C	10.2*	0.4	7.8	5.6	10.2	6.8
COc1cccc2sc(NNC(=O)C3=COCCO3)nc12	8.2*	19.2	-1.8	4.2	86.3*	32.7*
Cc1ccc(C(=O)NCCN2CCCC2)cc1	-1.3	-8.7	-3.0	-2.4	.	.
C=CCNc1nc(Cl)nc(Nc2ccc(OC)cc2)n1	8.1*	27.6	4.7	0.1	63.9*	25.0*
COc1ccc(CN(CCCn2cnc3c(OC)ncnc32)CCCn2cnc3c(OC)ncnc32)cc1	0.7	.	.	.	.	.
CCCCNC(=O)C1(C)CCCCN1C(=O)c1oc2ccccc2c1C (configuration not stated)	-0.1	.	.	.	.	.
CCOC(=O)c1ccccc1NC(=O)Nc1ccc(OC)c(OC)c1	9.6*	14.9	-1.1	0.4	17.4	10.5*
N#Cc1ccc(S(=O)(=O)N2CCCCC2c2cc(C(=O)Nc3cccc4c3CCCC4)no2)cc1 (configuration not stated)	7.9*	.	.	.	27.3*	12.2*
Cn1c(SCc2ccccc2)nc(N)c(N=O)c1=O	10.6*	.	-2.7	15.5	-10.1	18.8*
COc1cc2c(cc1OC)C1=C(C#N)CC/C(=N\S(=O)(=O)c3cccc(Cl)c3)N1CC2	8.2*	4.0	4.4	-2.2	27.2*	13.9*
Cc1c(C=O)c2cc(OCc3ccccc3)ccc2n1C	7.7*	.	-1.6	7.5	105.3*	32.3*
CSCCNC(=O)C1(C)CCN1C(=O)c1ccc(C(C)(C)C)cc1 (configuration not stated)	0.7	.	.	.	.	.
C[C@@H]1CN([C@@H](C)CO)C(=O)CCCn2nncc2CO[C@@H]1CN(C)C(=O)CCC(F)(F)F	-1.0	.	.	.	.	.
COc1ccccc1Nc1nc2c(s1)CCC2	2.2	1.6	-0.8	1.5	.	.
O=[N+]([O-])c1ccc(NC(=S)NCCc2ccccc2)cc1	-0.9	46.2	2.5	0.8	.	.
O=C(NC(=S)NC1CCCCCC1)c1cncc(Br)c1	8.3*	17.8	2.5	8.2	95.0*	32.7*
O=C(C=Cc1ccccc1)CC(c1ccccc1)N1CCOCC1 (configuration not stated)	7.8*	.	.	.	36.4*	39.9*
COc1ccccc1-c1ccc([C@@H]2C[C@H]3[C@H](CON3C)CN2C(=O)c2ccco2)cc1	-1.0	.	.	.	.	.
CCc1nc2c(OCC3COc4ccccc4O3)cccn2c1N(C)C(=O)c1ccc(OC)cc1 (configuration not stated)	-0.7	.	.	.	.	.
COc1ccc(N/N=C(\C#N)C(N)=O)cc1	4.4	-3.5	-1.7	2.2	.	.
O=c1[nH]c2ccccc2nc1/C=C/c1ccc(O)cc1	7.6*	28.7	11.3	5.3	121.1*	35.2*
CN(C)c1ccc(C(=O)/C=C/c2cccnc2)cc1	8.8*	.	-8.5	4.5	119.1*	37.4*
COc1cccc(C(=O)/C=C/Nc2cc(C)ccc2O)c1	11.0*	.	8.0	6.7	46.8*	32.7*
Cc1cc2nc(NC(=O)C3(C)CCN3C(=O)C(C)C)[nH]c2cc1C (configuration not stated)	-0.2	.	.	.	.	.

From PubChem
